Sampled rows, rich in hits. Any-hit rate of the full collection: about 3%.
MITF TRPM1 HTS = activators of MITF-driven TRPM1 promoter reporter, primary screen, cell-based, SK-MEL-5, luciferase, single point | SK-MEL-5 TRPM1-promoter luciferase, 24 h; % of positive control, neutral wells = 0 | AID 588334, 2011 | 300,000 tested, 0.75% active | activation, % at 12.5 µM;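 active = mean activation of at least 80% with every replicate also reaching 80%; inconclusive = mean reaches 80% but some replicate falls short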
Casp6 inh = human caspase-6 inhibitors, primary screen, biochemical, VEID-R110 fluorescence, single point, set 2; purified caspase-6, Z-VEID-R110 cleavage fluorescence; inhibition, % at 12.5 µM; 350,000 tested, 0.53% active; AID 686996, 2013;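 active = mean inhibition across replicates at least about 35%, with every replicate also reaching that limit, limit read from the data; inconclusive = only one of the two criteria met; inactive = neither criterion met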
Wnt bcat act = Wnt/beta-catenin pathway activators, primary screen, cell-based, plate reader, single point; 300,000 tested, 1.2% active; activation, % at 9.35 µM; Wnt/beta-catenin reporter cell assay, activator; in the data active = activation above about 30%, passing the limit was not always enough; inconclusive = no clear call, values can overlap the other calls
XiGFP reactiv = activators of inactive X chromosome reactivation, primary screen, imaging, XiGFP fibroblasts, GFP high-content imaging, set 2 | AID 743238, 2013 | activation, % at 7.58 µM | XiGFP mouse fibroblasts, % GFP-positive cells imaging, 3 d; cells co-treated with 5-aza-dC sensitizer; scaled so ellipticine positive control = 100% | 360,000 tested, 0.055% active;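 active = mean normalized replicate activation at least 10% and every replicate at or above 10%; inconclusive = only one of the two criteria met; inactive = mean below 10% and not all replicates reach 10%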
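Material: XiGFP fibroblasts, SV40-immortalized; Buffer or medium: DMEM containing 5-aza-dC; Compound dosing: single point; Times: 3 days compound exposure.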
esBAF inh = Bmi1 luciferase reporter increase in mESCs, primary screen, esBAF inhibitor project, mouse ES cells, Bmi1 luciferase knock-in, single point | 350,000 tested, 2% active | AID 602393, 2012 | 24 h; 100% = twice the neutral-well signal | reporter increase, % at 12.5 µM; in the data active = activation above about 40%; inconclusive = no clear call, values can overlap the other calls;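 note: a rise in the Bmi1 reporter signal indicates esBAF inhibition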
NSD2 inh = NSD2 histone methyltransferase inhibitors, primary screen, biochemical, AlphaScreen, single concentration, set 2 | Histone-lysine N-methyltransferase NSD2 (Homo sapiens), O96028 | NSD2 peptide methylation, 120 min | inhibition, % at 12.5 µM | 310,000 tested, 0.54% active | AID 743445, 2014; in the data active = inhibition above about 50%
esBAF Ring1 qPCR = Ring1 mRNA increase in mouse ESCs, confirmation, esBAF inhibitor project, cell-based, mouse ESC, RT-qPCR, cherry-pick. shares compounds with esBAF inh. mouse ESC E14, Ring1 mRNA RT-qPCR fold change. fold change at 33 µM. 550 tested, under 10 active. AID 743176, 2013;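 active = Ring1 gene expression raised more than 2-fold over untreated cells in both replicates at either tested dose; inconclusive = only one replicate above 2-fold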;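 note: Ring1 transcript normalised to actin housekeeping signal by TaqMan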
esBAF Fgf4 qPCR = Fgf4 mRNA decrease in mouse ESCs, confirmation, esBAF inhibitor project, cell-based, mouse ESC, RT-qPCR, cherry-pick | shares compounds with esBAF inh | mouse ESC E14, Fgf4 mRNA qPCR fold change; stronger effect = lower value | Fgf4 expression fold change at 33 µM | 550 tested, 4% active;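 active = Fgf4 expression under 0.8 fold of control in both repeat measurements at one or both tested doses; inconclusive = under 0.8 fold in just a single repeat measurement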;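 note: Fgf4 transcript normalised to actin in duplex TaqMan qPCR; cells exposed to compound for 24 h before lysis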
Bmi1 derepress = esBAF inhibition via Bmi1 de-repression, confirmation, cell-based, RT-qPCR, mouse ESC, single point, cherry-pick. shares compounds with esBAF inh. mouse ESE14 ES cells, Bmi1 mRNA qPCR fold; stronger effect = higher value. fold change at 33 µM. 550 tested, under 10 active;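 active = Bmi1 expression fold change above 6 at either tested concentration, seen in replicate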
A549 cytotox = A549 cell cytotoxicity, cytotoxicity control, plate reader, single point, cherry-pick | cell viability change % (negative = cytotoxic), % at 25 µM, hits read low | shares compounds with esBAF inh | 550 tested, under 10 active; call rule not given here
HepG2 cytotox SP = HepG2 cell cytotoxicity, cytotoxicity control, plate reader, single point, cherry-pick; shares compounds with esBAF inh; 550 tested, 4% active; stronger effect = lower value; activity change, negative = inhibition, % at 25 µM; in the data active = activity change below about -50%
HEK293 cytotox SP = HEK293 cell cytotoxicity, cytotoxicity control, plate reader, single point, cherry-pick. shares compounds with esBAF inh. activity change, negative = inhibition, % at 25 µM, hits read low. 550 tested, 3% active; in the data active = activity change below about -38%, passing the limit was not always enough
Of the large screens only hits and unclear results are named; the others gave an inactive call (follow-up assays come after a bar, where shown).

CN1C(=O)c2cc(NC(=O)c3ccc(F)c(F)c3)ccc2OC[C@H]2O[C@H](CC(=O)N3CCOCC3)CC[C@H]21	none (no result: MITF TRPM1 HTS, Wnt bcat act, NSD2 inh)
C=CCNc1nc2cc(-c3ccccc3OC)sc2c(=O)n1C	esBAF inh 58.6 (no result: MITF TRPM1 HTS) | esBAF Ring1 qPCR inactive | esBAF Fgf4 qPCR inactive | Bmi1 derepress inactive | A549 cytotox inactive | HepG2 cytotox SP inactive | HEK293 cytotox SP inactive
COc1ccc(Nc2nc(C)c(C(C)=O)s2)cc1	esBAF inh 82 (no result: MITF TRPM1 HTS, NSD2 inh) | esBAF Ring1 qPCR inactive | esBAF Fgf4 qPCR inactive | Bmi1 derepress inactive | A549 cytotox inactive | HepG2 cytotox SP inactive | HEK293 cytotox SP inactive
N#Cc1ccc(-c2cn3c(n2)SCC3)cc1	esBAF inh 60.5 | esBAF Ring1 qPCR inactive | esBAF Fgf4 qPCR inactive | Bmi1 derepress inactive | A549 cytotox inactive | HepG2 cytotox SP inactive | HEK293 cytotox SP inactive
C[C@@H]1CCCCO[C@@H](CN(C)C(=O)Nc2ccc3c(c2)OCO3)[C@@H](C)CN([C@H](C)CO)C(=O)c2cc(NC(=O)CCCCCC(=O)Nc3ccccc3N)ccc2O1	none (no result: MITF TRPM1 HTS, Wnt bcat act, NSD2 inh)
COCc1nc2oc3ccc(F)cc3c(=O)c2cc1C(=O)OC	none (no result: MITF TRPM1 HTS)
Cn1c2ccccc2c(=O)c2cc(C#Cc3ccsc3)ccc21	esBAF inh 62.0 (no result: NSD2 inh) | esBAF Ring1 qPCR inactive | esBAF Fgf4 qPCR inconclusive | Bmi1 derepress inactive | A549 cytotox inactive | HepG2 cytotox SP inactive | HEK293 cytotox SP inactive
COc1ccc(NC(=O)O/N=C/c2ccccc2)cc1	Wnt bcat act 39, esBAF inh 53 | esBAF Ring1 qPCR inactive | esBAF Fgf4 qPCR inconclusive | Bmi1 derepress inactive | A549 cytotox inactive | HepG2 cytotox SP inactive | HEK293 cytotox SP inactive
O=C1/C(=C/c2cccc3ccccc23)CCCc2ccccc21	Wnt bcat act 41.7, esBAF inh 57.4 (no result: Casp6 inh, XiGFP reactiv) | esBAF Ring1 qPCR inactive | esBAF Fgf4 qPCR inactive | Bmi1 derepress inactive | A549 cytotox inactive | HepG2 cytotox SP inactive | HEK293 cytotox SP inactive
O=C(NCC1CCCO1)c1cc(-c2ccncc2)nc2ccccc12 (configuration not stated)	none
CN(C)c1ccc(-c2csc(C(O)c3ccccc3)n2)cc1 (configuration not stated)	esBAF inh 61 (no result: MITF TRPM1 HTS) | esBAF Ring1 qPCR inactive | esBAF Fgf4 qPCR inconclusive | Bmi1 derepress inactive | A549 cytotox inactive | HepG2 cytotox SP inactive | HEK293 cytotox SP inactive
CCN(C(=O)c1cccs1)c1nnc(-c2ccncc2)s1	esBAF inh 58.2 (no result: Casp6 inh, XiGFP reactiv) | esBAF Ring1 qPCR inactive | esBAF Fgf4 qPCR inactive | Bmi1 derepress inactive | A549 cytotox inactive | HepG2 cytotox SP inactive | HEK293 cytotox SP inactive
CCC(=O)N(C)C[C@H]1Oc2cc(-c3ccc(C#N)cc3)ccc2S(=O)(=O)N([C@H](C)CO)C[C@H]1C	none (no result: MITF TRPM1 HTS, Wnt bcat act, NSD2 inh)

High-throughput results (PubChem BioAssay)
